IMP-1 inhibitor = IMP-1 metallo-beta-lactamase inhibitors, primary screen, biochemical, epi-absorbance readout, Pseudomonas aeruginosa enzyme; metallo-beta-lactamase IMP-1 (Pseudomonas aeruginosa); actives 0.45% (n = 290,000); inhibition, % at 5.6 µM; purified IMP-1, nitrocefin hydrolysis, epi-absorbance fluorescence;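 active means inhibition above the mean plus 3 SD of all compounds in the same screening run, cut at about 4.5% in these data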;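 further: 0% = IMP-1 with DMSO and 100% = DMSO wells lacking enzyme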
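Assay system: purified recombinant IMP-1 beta-lactamase. Input: IMP-1 0.2 nM before substrate addition. Buffer or medium: Zinc- and detergent-supplemented HEPES buffer, pH 7.1. Schedule: 25 °C, 15 min preincubation, 25 min reaction. Signal: Epi-absorbance fluorescence, 480 nm excitation, 530 nm emission. Evaluation: percent inhibition from optical density relative to buffer-blank wells.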
VIM-2 inhibitor = VIM-2 metallo-beta-lactamase inhibitors, primary screen, biochemical, epi-absorbance readout, Pseudomonas aeruginosa enzyme | inhibition, % at 5.6 µM | purified VIM-2, nitrocefin hydrolysis, epi-absorbance fluorescence | actives 0.89% (n = 290,000);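 active means inhibition above the mean of all tested compounds plus 3 SD, cutoff set per screening run, cut at about 7.5% in these data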;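 further: red hydrolysis product quenches plate fluorescence so inhibitors raise well fluorescence; 0% = enzyme with DMSO and 100% = DMSO without enzyme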
dFosB act-1 = activators of delta FosB homodimer, primary screen, biochemical, fluorescence polarization, TAMRA-CDK5 oligo, single point. purified delta FosB; percent of positive-control signal above neutral wells. actives 0.99% (n = 340,000). AID 493131, 2011. activation, % at 25 µM. Protein FosB (Mus musculus), P13346;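 active means mean activation above about 17%, with every replicate also reaching it, limit read from the data, passing the limit was not always enough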
Target sequence (P13346 whole entry, looked up): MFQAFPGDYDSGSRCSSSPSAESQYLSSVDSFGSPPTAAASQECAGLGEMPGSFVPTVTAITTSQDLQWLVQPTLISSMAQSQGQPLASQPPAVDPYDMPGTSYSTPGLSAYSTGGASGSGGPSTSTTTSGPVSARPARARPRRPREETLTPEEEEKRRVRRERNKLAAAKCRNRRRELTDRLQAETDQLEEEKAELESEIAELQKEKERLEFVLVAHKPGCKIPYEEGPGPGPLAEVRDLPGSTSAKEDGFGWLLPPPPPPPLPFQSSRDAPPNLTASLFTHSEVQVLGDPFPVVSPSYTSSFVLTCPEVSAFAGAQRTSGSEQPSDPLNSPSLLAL
HTR2A ag = mouse Htr2a agonists via beta-arrestin recruitment, primary screen, cell-based, luminescence; activation, % at 7.6 µM; CHO-K1 mHTR2A beta-arrestin complementation; percent of 30 µM serotonin response; AID 624169, 2012; actives 0.66% (n = 360,000);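 active means activation above a run cutoff, the mean activation of all tested compounds plus 3 SD, cut at about 14% in these data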;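 further: 0% = plate median of compound wells and 100% = 30 µM serotonin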
dFosB act-2 = activators of mouse delta FosB DNA binding, confirmation, biochemical, fluorescence polarization, TAMRA-CDK5 oligo, cherry-picked samples. shares compounds with dFosB act-1. purified delta FosB; normalised: neutral wells 0, positive control 100. activation, % at 24.9 µM. 2,400 tested, under 10 active. AID 588690, 2011;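 active means highest replicate activation at or above 34% and every replicate reaching that threshold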;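 further: higher polarization means more probe DNA bound by delta FosB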
Starred values were filed as active, the others as inactive; · = no result given. The list is not random: actives were taken first. Their share in the collection is about 2.5%.

SMILES	IMP-1 inhibitor	VIM-2 inhibitor	dFosB act-1	HTR2A ag	dFosB act-2
O=S(=O)(NCCc1c[nH]c2ccccc12)c1ccc(F)cc1	·	·	-7	5	·
COc1ccc(N2C(=O)c3ccccc3NC2c2ccc(OC)c(Cn3nnc4ccccc43)c2)cc1 (stereo not drawn)	-3	-1	30*	-2	0
Clc1cccc(CNc2nc(-c3cccnc3)nc3ccccc23)c1	-1	-2	55*	0	2
O=C(COC(=O)c1cc([N+](=O)[O-])ccc1NCc1ccccc1Cl)NCC(F)(F)F	2	-2	53*	1	5
CCN(CC)CCN(C(=O)c1ccc2ccccc2c1)c1nc2ccc(OC)cc2s1	-3	-2	26*	-3	4
CCN(CC)CCN(C(=O)c1ccc(C(=O)c2ccccc2)cc1)c1nc2c(OC)cccc2s1	-2	-2	33*	-14	6
O=c1[nH]c2cc3c(cc2cc1C(c1nnnn1Cc1ccccc1)N1CCN2CCCC2C1)OCCO3 (stereo not drawn)	-4	-2	22*	-2	-12
CCc1ccccc1NC(=O)Cn1nnc(C(=O)NCc2cccs2)c1N	-2	-1	40*	-1	0
CCOC(=O)c1nnn2c1nc(SCC(C)=O)c1ccccc12	-2	7	·	-2	·
Cc1ccc(CNC(=O)c2ccc(NC(=O)C3=CSCCO3)cc2)cc1	-3	-5	28*	1	-8
O=C(Nc1ccc(N2CCOCC2)cc1)c1ccc(Br)o1	-3	-2	-3	1	·
COc1ccc(Nc2nc(Nc3ccc(OC)cc3)nc(SC3=NCCS3)n2)cc1	-2	-4	37*	-3	4
CCOC(=O)c1ccc(NC(=O)CSc2nc(N3CCOCC3)nc(N3CCOCC3)n2)cc1	3	0	24*	-2	2
NS(=O)(=O)c1ccc(NC(=S)NC(=O)/C=C/c2cccs2)cc1	-2	-2	26*	1	1
COc1cccc(-c2cc(C(=O)Nc3cccnc3Cl)no2)c1	-1	-1	31*	5	-2
O=C(Nc1cccnc1Cl)c1cc(-c2cccc(O)c2)on1	-2	-1	55*	-3	8
CCC(CC)COC(=O)C1=C(C)NC(=O)NC1c1cccc([N+](=O)[O-])c1 (stereo not drawn)	-2	-1	-13	3	·
COc1ccc(S(=O)(=O)N(C)C[C@H]2Oc3c(NC(=O)Nc4ccc(C(F)(F)F)cc4)cccc3C(=O)N([C@H](C)CO)C[C@@H]2C)cc1	·	·	66*	2	0
COc1ccc(C(=O)Nc2ccc(Oc3nc(C)nc4sc(-c5ccccc5)cc34)cc2)cc1OC	-3	-3	34*	4	-1
COc1cc(NC(=O)CSc2nnc3ccccn23)cc(OC)c1OC	·	·	·	5	·
COc1cccc(CN2CC(C(=O)NCCSc3nnnn3C)CCC2=O)c1 (stereo not drawn)	-2	-4	1	-1	·
S=c1nc(NCc2cccc(Cl)c2)c2ccccc2[nH]1	-4	-4	45*	-2	0
Cn1c2ccccc2c(=O)c2cc(NCCCN3CCOCC3)ccc21	·	·	2	-14	·
COc1cc(NC(=O)c2ccccc2)c(OC)cc1NC(=O)Cc1ccc(Br)cc1	-3	-1	21*	2	8
O=C(Nc1cccnc1)c1cc(-c2ccc(Cl)cc2)on1	-4	-2	14	1	·
SMILES	IMP-1 inhibitor	VIM-2 inhibitor	dFosB act-1	HTR2A ag	dFosB act-2
COc1ccc(Nc2cc(C)nc3ccc(OC)cc23)cc1	-1	11*	34*	-6	3
CCN1CCN(c2ccc(NC(=O)c3cc(S(=O)(=O)N4CCCC4)ccc3Cl)cc2)CC1	·	·	2	-4	·
Cc1ccc(-c2nnc(NCc3nc4ccccc4[nH]3)c3ccccc23)cc1S(=O)(=O)N1CCOCC1	-5	-5	56*	1	0
CSc1ccc(CCNC(=O)CCc2nnc3ccc(N4CCOCC4)nn23)cc1	-2	-4	-5	3	·
O=C(Cn1nc(C(=O)O)c2ccccc2c1=O)Nc1ccc(F)cc1F	-2	1	26*	4	3
CC(=O)NC(=S)Nc1ccc(NC(=O)COc2ccc(Cl)cc2Cl)cc1	-1	-1	73*	-5	-7
Cc1nc2c(sc(=S)n2Cc2ccco2)c(=O)n1CC(=O)Nc1ccccc1	1	-1	34*	1	1
CCc1ccc(NC(=O)C(NS(=O)(=O)c2ccc3c(c2)CCN3C(C)=O)C(C)C)cc1 (stereo not drawn)	-4	-2	37*	5	4
CCNC(=O)C1CCCN(C(=O)c2ccc(C(=O)OC)cc2)CC1 (stereo not drawn)	·	·	·	2	·
O=C(COc1ccc(/C=N/NC(=O)c2cc3ccccc3o2)cc1Br)Nc1ccccc1	-2	1	66*	13	4
COc1cc(C(=O)Nc2ccc(Oc3ncnc4sc(-c5ccccc5)cc34)cc2)cc(OC)c1OC	-3	-2	68*	1	6
c1nc(NCc2ccc3c(c2)OCO3)c2cc(-c3ccc4c(c3)OCCO4)ccc2n1	·	·	39*	-1	3
Cc1ccc(C)c(OCc2cc(C(=O)NC3CCN(Cc4ccccc4)CC3)no2)c1	-1	-1	22*	-13	4
CCCn1c(SCC(=O)NCCCN2CCCC2=O)nc2ccccc2c1=O	·	·	1	3	·
CCOc1cc(/C=C(/C#N)c2nc3ccccc3[nH]2)ccc1Oc1ccc([N+](=O)[O-])cn1	-3	-5	50*	0	7
CN(C)c1ccc(NC(=O)c2sc(SCC(=O)Nc3nccs3)nc2N)cc1	3	-5	-3	5	·
C=C1C(=O)OC2C=C(CO)CCC=C(CO)CC(OC(=O)C(C)C)C12 (stereo not drawn)	·	·	-9	0	·
COc1ccccc1-c1ccc2c(c1)C(C)(Cc1ccccc1C#N)C(=O)N2 (stereo not drawn)	·	·	·	7	·
O=C(/C=C/c1ccc2c(c1)OCO2)Nc1nc2ccc(F)cc2s1	-2	-3	30*	-5	3
O=C(COC(=O)c1cc(Cl)nc(Cl)c1)Nc1ccc(Cl)c(S(=O)(=O)N2CCOCC2)c1	·	·	-2	7	·
Nc1nonc1-n1nnc(C(=O)N/N=C/c2ccoc2)c1CSc1ccc(Cl)cc1	1	1	-2	1	·
Cc1ccc(SCc2cc(=O)[nH]c(N3CCN(Cc4ccc5c(c4)OCO5)CC3)n2)cc1	-3	-2	-8	4	·
CC1CCN(C(=O)COC(=O)/C=C/c2ccco2)CC1	·	·	-1	-5	·
Nc1nonc1-n1nnc(C(=O)N/N=C/c2cccc(Cl)c2)c1-c1ccc2c(c1)OCO2	-3	-2	72*	-1	1
